High-throughput results (PubChem)
A selection: hits, their analogues and other compounds. The true share with any hit is near 3.8%.
Beta apoptosis – inhibitors of cytokine-induced beta cell apoptosis, primary screen, luminescence; INS-1E cytokine-induced death, ATP luminescence, 48 h; percent of positive-control rescue, neutral wells zero; protection from apoptosis, % (concentration not given with the values); 0.8% of 300,000 active; AID 435005, 2010;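 active means Every replicate reaches about 75%, or at least half do and their mean reaches it too, limit read from the data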;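 further: 0% = cytokine-treated negative control wells and 100% = positive control rescue; higher means more ATP so stronger rescue from cytokine killing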
ANO1 activ – TMEM16A chloride channel activators or potentiators, primary screen, cell-based, HTS; B-score at 10 µM; HEK293 TMEM16A/YFP-H148Q/I152L, iodide quench fluorescence; stronger effect = lower value; 0.3% of 340,000 active; Anoctamin-1 (Mus musculus), Q8BHY3;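 active means fluorescence-ratio B-score plate-corrected deviation score at least 3 library SD below zero, with starting fluorescence score within 5 deviations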;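 further: channel opened by trigger with iodide after compound preincubation; score built on the fluorescence ratio of max minus min over baseline; more negative score means more quench and so TMEM16A activation or potentiation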
MC4R antagonist – MC4R antagonists of cAMP signaling, primary screen, cell-based, TR-FRET, antagonist arm of biased-ligand search; inhibition, % at 6.5 µM; AID 540295, 2011; Melanocortin receptor 4 (Homo sapiens), P32245; 0.48% of 360,000 active; MC4R-expressing cells, MTII-stimulated cAMP, LANCE TR-FRET;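 active means inhibition above its plate's cutoff, the mean of tested wells on that plate plus 3 SD, cut at about 29% in these data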;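 further: 0% = Melanotan II alone and 100% = Melanotan II plus saturating MCL0020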
Target sequence (P32245 whole entry, looked up): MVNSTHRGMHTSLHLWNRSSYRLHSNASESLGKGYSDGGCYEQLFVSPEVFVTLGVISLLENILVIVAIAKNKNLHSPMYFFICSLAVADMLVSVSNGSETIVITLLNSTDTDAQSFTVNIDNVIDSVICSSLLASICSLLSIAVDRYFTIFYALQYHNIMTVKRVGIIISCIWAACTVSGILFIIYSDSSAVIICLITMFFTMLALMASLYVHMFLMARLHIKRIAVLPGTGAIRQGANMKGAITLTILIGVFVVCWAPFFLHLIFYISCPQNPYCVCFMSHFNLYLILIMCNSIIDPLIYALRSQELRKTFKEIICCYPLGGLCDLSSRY
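Assay system: human MC4R-expressing U2OS cells; reagent: Melanotan II stimulation of cells; dosing: 6.5 µM single dose; timing: compound 30 min, challenge 1 h, detection 1 h; signal: TR-FRET cAMP assay; replicates: one well per compound, no replicates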
CSC inhib – cancer stem cell viability inhibitors, primary screen, luminescence; 1.1% of 300,000 active; inhibition, % at 7.5 µM; cancer stem cell-like cells viability; in the data active means inhibition above about 75%; tested in HMLE shEcad cells
MC4R barr agon – MC4R agonists recruiting beta-arrestin, primary screen, cell-based, luminescence, agonist arm of biased-ligand search; activation, % at 8.9 µM; 0.98% of 360,000 active; Melanocortin receptor 4 (Homo sapiens), P32245; AID 540308, 2011; U2OS MC4R beta-arrestin complementation; percent of melanotan II response, DMSO zero;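 active means activation above a per-plate cutoff, the mean activation of sample wells on that plate plus 3 SD, cut at about 8% in these data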
TMEM16A inh – TMEM16A chloride channel inhibitors, primary screen, cell-based, HTS; normalized B-score (activity score, 25-100; higher = stronger inhibition) at 10 µM; HEK293 TMEM16A/YFP iodide influx fluorescence, ionomycin; Anoctamin-1 (Mus musculus), Q8BHY3; 1.2% of 310,000 active; AID 588511, 2011;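 active means ratio plate-corrected score three or more library SD toward inhibition, starting fluorescence score within five deviations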;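 further: score derived from kinetic fluorescence span divided by baseline fluorescence per well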
Numbers without * were called inactive; i = inactive; / = no result given.

SMILES | Beta apoptosis | ANO1 activ | MC4R antagonist | CSC inhib | MC4R barr agon | TMEM16A inh
CCc1ccc(OCC(=O)c2c(O)c3ccccc3oc2=O)cc1 | -0.8 | i | -5.9 | -7.6 | 0.2 | i
CCOc1cc(C(=O)CSc2nnc(CNc3ccc(Cl)cc3)o2)ccc1NC(=O)CC | 67.3 | / | 2.9 | 4.9 | 39.9* | i
CCOC(=O)C(CN1CCCC1)c1ccccc1 (stereo unspecified) | 1.4 | i | 6.6 | -1.6 | -1.4 | i
COc1cc(CNC(=O)Nc2cccn3nc(COCCO)nc23)cc(OC)c1OC | / | / | 7.2 | / | 1.7 | /
C[C@H](NC(=O)c1nc[nH]c1C(=O)NCC(=O)OCc1ccccc1)C(=O)OC(C)(C)C | -0.7 | i | 11.9 | 6.5 | 1.9 | i
O=C(Nc1cccc2nsnc12)c1ccc2c(c1)OCO2 | 3.1 | i | -0.1 | 3.4 | -1.8 | i
Nc1nonc1C(=O)NCCNCc1cc(Br)ccc1OCc1ccccc1F | 66.4 | i | 6.8 | 3.7 | -2.2 | 100*
CC(=O)Nc1nnc(SCC(=O)Nc2ccc3c(c2)OCCO3)s1 | -1.6 | i | -3.4 | 6.6 | -0.9 | i
CCNC(=O)c1ccc2c(c1)C1C3CCC(C3)C1C(c1ccccc1)N2 (stereo unspecified) | / | -6.68* | 16.4 | -3.7 | 0.4 | i
Cc1ccc(-n2c(-c3ccccc3)c[n+]3c2CCC3)cc1 | 108.9* | i | 7.3 | -1.1 | -1.1 | i
CN(Cc1ccco1)S(=O)(=O)c1csc(C(N)=O)c1 | 4.2 | i | 14.7 | -4.5 | -0.2 | i
COc1ccc(NS(=O)(=O)c2ccc(-n3nnc4ccccc43)c([N+](=O)[O-])c2)cc1 | -4.1 | i | -0.1 | 18.5 | -0.6 | 25*
CC(C)CN(CC(C)C)C(=O)Cc1coc2ccc3ccccc3c12 | -9.2 | i | 7.6 | 3.8 | 0.6 | 25*
Cc1ccccc1Nc1nnc(SCC(=O)NC(=O)Nc2ccc3c(c2)OCCO3)s1 | -0.9 | / | / | -6.6 | / | i
Cc1c(NC(=O)COC(=O)CSc2ccc([N+](=O)[O-])cc2)c(=O)n(-c2ccccc2)n1C | -6.3 | i | 7.6 | / | -2.2 | /
Cc1ccc(-c2ccc(OC(=O)c3ccc(=O)[nH]c3)c(C)c2)cc1 | -3.2 | i | 27.3 | 75.8* | 1.7 | i
CC(C)(C)C(=O)NC(=S)NNC(=O)c1sc2ccccc2c1Cl | 66.8 | -11.8* | -4.6 | / | -8.6 | 100*
O=C(NC(=O)c1cc([N+](=O)[O-])ccc1Cl)C1=C(N2CCCC2)COC1=O | 4.5 | i | 6.9 | / | -1.0 | /
O=C(/C=C/c1ccc2c(c1)OCO2)Nc1nc(-c2ccc(F)cc2F)cs1 | 41.8 | / | / | 95.4* | / | i
Cc1nc2ccccc2cc1OCc1ccc(Cl)cc1 | 109.1* | i | 5.6 | / | -0.3 | i
O=C(NCC1CCCO1)C1CCN(C2CCN(C(=O)CC3CCCC3)CC2)CC1 (stereo unspecified) | -2.1 | -6.61* | -2.6 | -5.4 | 4.5 | i
CS(=O)(=O)c1nc(-c2ccco2)cc(C(F)(F)F)n1 | 80.0* | / | / | 112.0* | / | i
COc1ccc(-c2cc(C(F)(F)F)c(C#N)c(SCC(=O)Nc3ccc(C)cc3)n2)cc1 | 0.5 | i | -4.7 | -5.8 | -2.3 | i
CN1CCN(c2ccccc2NC(=O)c2ccc(N3CCCC3)c([N+](=O)[O-])c2)CC1 | / | i | -0.9 | / | -2.0 | i
CCCCC[n+]1cccc2c3ccccc3ccc21 | 110.2* | i | 3.9 | 12.9 | -1.8 | i
SMILES | Beta apoptosis | ANO1 activ | MC4R antagonist | CSC inhib | MC4R barr agon | TMEM16A inh
O=C(Nc1cnn(Cc2ccc(Cl)cc2Cl)c1)c1noc2c1CCCC2 | / | i | 4.4 | 54.6 | 2.8 | i
COc1ccccc1N1CCN(C(=O)C2CCCN(S(=O)(=O)c3ccc4c(c3)oc(=O)n4C)C2)CC1 (stereo unspecified) | 30.0 | i | 13.9 | -9.1 | -0.2 | 25*
Cc1ccc(NC(=O)CCn2c(=S)oc3ccccc32)cc1F | -6.7 | i | 3.7 | -9.1 | 8.3* | i
CN1CCN(C(=O)c2ccc(CSc3ccc(Cl)cc3)cc2)CC1 | 16.6 | i | -7.4 | 68.9 | -1.8 | i
Cc1nc2ccc(NC(=O)c3cc(S(=O)(=O)N(C)c4ccccc4)ccc3Cl)cc2s1 | 79.7* | i | 13.2 | 5.1 | 2.1 | i
Cc1cc(C)c(C(=O)CSc2nnc(-c3ccccc3Br)o2)cc1C | / | -5.05* | -4.0 | / | 0.2 | /
Cc1ccc([N+](=O)[O-])cc1N=Nc1c(-c2ccc([N+](=O)[O-])cc2)[nH]n(C(N)=S)c1=O | / | -5.44* | 8.6 | / | -2.0 | /
CSc1ncccc1C(=O)N(C)CC(=O)Nc1cccc(F)c1 | -5.1 | i | 2.1 | -2.4 | -1.8 | i
COc1cccc(-c2coc3c(C)c4oc(=O)c(CCC(=O)O)c(C)c4cc23)c1 | 12.6 | i | 14.4 | 13.2 | 2.9 | 100*
O=C(Nc1ccc(OC(F)(F)F)cc1)Nc1cccnc1 | 3.7 | i | -6.1 | 9.2 | 1.8 | i
COc1cc(C(=O)NCCOc2cc(C)cc(C)c2)cc(OC)c1OC | 20.4 | i | -10.4 | 52.5 | -2.0 | i
CC1(C)SC(=S)N(/N=C/c2ccc(O)cc2)C1N(O)C(=O)Nc1ccc([N+](=O)[O-])cc1 (stereo unspecified) | -0.3 | i | 8.2 | 6.8 | -1.0 | 100*
Cc1ccc(S(=O)(=O)Nc2ccc3c(c2)CC(=O)N([C@H](C)CO)C[C@@H](C)[C@H](CN(C)Cc2ccc(-c4ccccc4)cc2)O3)cc1 | -9.5 | i | 6.3 | 108.5* | 1.1 | /
Cc1ccc(-c2nn(-c3ccccc3)cc2CSC(=N)N)cc1 | 18.5 | i | -6.5 | 33.6 | 3.6 | 25*
CC1(C)CC(=O)C=C(c2ccc(-c3ccc4[nH]ccc4c3)cc2)C1=O | / | / | -0.1 | / | 1.8 | /
C=CCn1cc(/C=N/Nc2nc3ccccc3[nH]2)c2ccccc21 | 109.0* | i | 3.7 | 92.4* | 1.3 | i
Cc1ccc(OCC(=O)Nc2oc(-c3ccccc3)c(-c3ccccc3)c2C#N)cc1 | -4.4 | i | 1.4 | -7.2 | -1.7 | i
c1ccc2c(NCCc3c[nH]c4ccccc34)c3ccccc3nc2c1 | / | i | -3.9 | 87.4* | -0.6 | i
CCC(=O)NC(/C=C/c1ccccc1)c1cc([N+](=O)[O-])c2cccnc2c1O (stereo unspecified) | 77.3* | / | / | 151.1* | / | i
